Laboratory results reported in ChEMBL document CHEMBL4138177, “Design and synthesis of short amphiphilic cationic peptidomimetics based on biphenyl backbone as antibacterial agents” (Eur J Med Chem, 2018).
In brackets after ≈: the same amount, converted by molar mass. Activity calls are given as the source filed them. No cut-off for these calls is given here.

Tests used:
MRC5 [1] = assay: Cytotoxicity against human MRC5 cells up to 350 uM after 72 hrs by Alamar blue staining-based spectrophotometric analysis; assay type: cell-based; settings: mrc5, 72 h
Procedure, shortened: (§1)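 MRC-5 lung fibroblasts grown in MEM with 10% FCS, 37 °C, 5% CO₂. Seeded at 2 × 10⁴ cells/well to confluence, then treated 24 h later for 72 h. Medium replaced with 10% Alamar blue for 6 h and absorbance read. Viability expressed as % of untreated cells and IC50 derived. Triplicate, three independent experiments.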

Escherichia coli [2] = assay: Induction of cytoplasmic membrane disruption in Escherichia coli K-12 at 3.9 to 31.2 uM by diSC3-5 dye-based luminescence spectrophotometric analysis; assay type: functional, organism-based
Staphylococcus aureus [3] = assay: Antimicrobial activity against Staphylococcus aureus SA38 after 18 to 24 hrs by spectrophotometry based broth micro dilution assay; assay type: functional; settings: read-out: MIC100
Procedure, shortened: (§2)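 CLSI broth microdilution. Mid-log cells grown in MHB at 37 °C, shaken 120 rpm, washed three times in PBS pH 7.4, diluted in fresh MHB to a final 1–2 × 10⁵ cfu/mL. Two-fold serial dilutions from 250 down to 3.9 µM. Incubated 18–24 h at 37 °C, 120 rpm. A600 read; MIC taken as the lowest concentration giving 100% growth inhibition. Triplicate, three independent experiments.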

Escherichia coli [4] = assay: Antimicrobial activity against Escherichia coli K-12 after 18 to 24 hrs by spectrophotometry based broth micro dilution assay; assay type: functional; settings: read-out: MIC100; procedure, shortened: as §2
Staphylococcus aureus [5] = assay: Induction of cytoplasmic membrane disruption in Staphylococcus aureus SA38 at 7.8 to 62.5 uM measured within 3 mins by diSC3-5 dye-based luminescence spectrophotometric analysis; assay type: functional, organism-based
MRC5 [6] = assay: Cytotoxicity against human MRC5 cells after 72 hrs by Alamar blue staining-based spectrophotometric analysis; assay type: cell-based; settings: for IC50: Homo sapiens, MRC5, 72 h; for Activity: human, mrc5, 72 h; procedure, shortened: as §1
Pseudomonas aeruginosa = assay: Antimicrobial activity against Pseudomonas aeruginosa PAO1 after 18 to 24 hrs by spectrophotometry based broth micro dilution assay; assay type: functional; settings: read-out: MIC100; procedure, shortened: as §2
Lipid bilayer [7] = assay: Binding affinity to negatively charged tethered bilayer lipid membranes assessed as increase in membrane conduction response at 0.1 to 100 uM by electrochemical impedance spectroscopic analysis
Procedure, shortened: (§3)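 Tethered bilayer membranes formed from a mobile phase of 70% diphytanyl-glycero-phosphatidylcholine and 30% diphytanyl-diglyceride ether (3 mM in ethanol), associated for 2 min, then washed with PBS to give zwitterionic membranes. A variant mobile phase gave negatively charged membranes. Conduction and capacitance measured by AC impedance spectroscopy with Lev-Mar fitting. Triplicate.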

Lipid bilayer [8] = assay: Binding affinity to negatively charged tethered bilayer lipid membranes assessed as increase in membrane capacitance changes at 0.1 to 100 uM by electrochemical impedance spectroscopic analysis; procedure, shortened: as §3
Lipid bilayer [9] = assay: Binding affinity to zwitterionic tethered bilayer lipid membranes assessed as increase in membrane capacitance changes at 0.1 to 100 uM by electrochemical impedance spectroscopic analysis; procedure, shortened: as §3
Lipid bilayer [10] = assay: Binding affinity to negatively charged tethered bilayer lipid membranes assessed as increase in membrane capacitance changes at 10 uM by electrochemical impedance spectroscopic analysis; procedure, shortened: as §3
Lipid bilayer [11] = assay: Binding affinity to zwitterionic tethered bilayer lipid membranes assessed as increase in membrane conduction response by electrochemical impedance spectroscopic analysis; procedure, shortened: as §3
Lipid bilayer [12] = assay: Binding affinity to zwitterionic tethered bilayer lipid membranes assessed as increase in membrane capacitance changes at 10 uM by electrochemical impedance spectroscopic analysis; procedure, shortened: as §3
Staphylococcus aureus [13] = assay: Antibiofilm activity against Staphylococcus aureus SA38 assessed as inhibition of biofilm formation at 250 uM after 24 hrs by crystal violet staining based assay relative to control; assay type: functional; settings: SA38, 24 h
Procedure, shortened: (§4)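 Overnight culture diluted 1:20 in LB and grown overnight at 37 °C, 150 rpm, in 96-well plates. Compounds added at 250 µM from DMSO stock; controls received equal DMSO. Incubated overnight at 37 °C, 150 rpm. Biofilm on polystyrene quantified by crystal violet staining. Triplicate, three independent experiments.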

Staphylococcus aureus [14] = assay: Induction of cytoplasmic membrane disruption in Staphylococcus aureus SA38 at 31.2 uM measured within 3 mins by diSC3-5 dye-based luminescence spectrophotometric analysis; assay type: functional, organism-based
Escherichia coli [15] = assay: Antibiofilm activity against Escherichia coli K-12 assessed as inhibition of biofilm formation at 250 uM after 24 hrs by crystal violet staining based assay relative to control; assay type: functional; settings: K-12, 24 h; procedure, shortened: as §4
Staphylococcus aureus [16] = assay: Antibiofilm activity against drug-resistant pre-formed Staphylococcus aureus biofilms assessed as inhibition of biomass formation at 4 times MIC; assay type: functional

Compound	Activity (MRC5 [1])	Activity (Escherichia coli [2])	MIC (Staphylococcus aureus [3]) [µM]	MIC (Escherichia coli [4]) [µM]	Activity (Staphylococcus aureus [5])	IC50 (MRC5 [6]) [µM]	Activity (MRC5 [6])	MIC (Pseudomonas aeruginosa) [µM]	Activity (Lipid bilayer [7])	Activity (Lipid bilayer [8])	Activity (Lipid bilayer [9])	Activity (Lipid bilayer [10])	Activity (Lipid bilayer [11])	Activity (Lipid bilayer [12])	inhibition at 250 µM (Staphylococcus aureus [13]) [%]	Activity (Staphylococcus aureus [14])	inhibition at 250 µM (Escherichia coli [15]) [%]	inhibition (INH) (Staphylococcus aureus [16]) [%]
N=C(N)NCCC[C@H](NC(=O)c1cccc(-c2cccc(NC(=O)[C@H](Cc3c[nH]c4ccccc34)NC(=O)[C@@H](N)Cc3ccccc3)c2)c1)C(=O)NCCNC(=N)N	Non-Toxic	Active	15.6 (≈ 12.3 µg/mL)	7.8 (≈ 6.14 µg/mL)	Active	> 300	Dose-dependent effect											
COC(=O)[C@H](CCCCN)NC(=O)c1cccc(-c2cccc(NC(=O)[C@@H](N)Cc3c[nH]c4ccccc34)c2)c1			31.2 (≈ 16.9 µg/mL)	> 125				> 250										
N=C(N)NCCNC(=O)[C@H](Cc1c[nH]c2ccccc12)NC(=O)[C@@H](N)Cc1ccccc1			> 250	> 125														
COC(=O)[C@H](CCCCN)NC(=O)c1cccc(-c2cccc(NC(=O)[C@H](Cc3c[nH]c4ccccc34)NC(=O)[C@@H](N)Cc3ccccc3)c2)c1	Non-Toxic		31.2 (≈ 21.5 µg/mL)	125 (≈ 86.1 µg/mL)		> 300	Dose-dependent effect	250 (≈ 172 µg/mL)	inactive	Dose-dependent effect	Dose-dependent effect	Active	Dose-dependent effect	Active				
NCCNC(=O)c1cccc(-c2cccc(NC(=O)[C@H](Cc3c[nH]c4ccccc34)NC(=O)[C@@H](N)Cc3ccccc3)c2)c1			62.5 (≈ 36.8 µg/mL)	> 125				250 (≈ 147 µg/mL)										
COC(=O)[C@H](CCCNC(=N)N)NC(=O)c1cccc(-c2cccc(NC(=O)[C@@H](N)Cc3c[nH]c4ccccc34)c2)c1	Non-Toxic		62.5 (≈ 35.6 µg/mL)	> 125		> 300	Dose-dependent effect	> 250										
NCCCC[C@H](NC(=O)c1cccc(-c2cccc(NC(=O)[C@H](Cc3c[nH]c4ccccc34)NC(=O)[C@@H](N)Cc3ccccc3)c2)c1)C(=O)NCCN	Non-Toxic		31.2 (≈ 22.4 µg/mL)	31.2 (≈ 22.4 µg/mL)		> 300	Dose-dependent effect	250 (≈ 179 µg/mL)	inactive	Dose-dependent effect	Dose-dependent effect	Active	Dose-dependent effect	Active	30	Active	8	
CC[C@H](C)[C@H](NC(=O)[C@H](CCCCN)NC(=O)[C@H](CCC(=O)O)NC(=O)[C@H](CCCCN)NC(=O)[C@H](CO)NC(=O)[C@H](CCCCN)NC(=O)[C@H](CCCNC(=N)N)NC(=O)[C@H](Cc1ccccc1)NC(=O)[C@H](Cc1ccccc1)NC(=O)[C@H](CC(=O)O)NC(=O)CNC(=O)[C@H](CC(C)C)NC(=O)[C@@H](N)CC(C)C)C(=O)NCC(=O)N[C@@H](CCCCN)C(=O)N[C@@H](CCC(=O)O)C(=O)N[C@@H](Cc1ccccc1)C(=O)N[C@@H](CCCCN)C(=O)N[C@@H](CCCNC(=N)N)C(=O)N[C@H](C(=O)N[C@H](C(=O)N[C@@H](CCC(N)=O)C(=O)N[C@@H](CCCNC(=N)N)C(=O)N[C@H](C(=O)N[C@@H](CCCCN)C(=O)N[C@@H](CC(=O)O)C(=O)N[C@@H](Cc1ccccc1)C(=O)N[C@@H](CC(C)C)C(=O)N[C@@H](CCCNC(=N)N)C(=O)N[C@@H](CC(N)=O)C(=O)N[C@@H](CC(C)C)C(=O)N[C@H](C(=O)N1CCC[C@H]1C(=O)N[C@@H](CCCNC(=N)N)C(=O)N[C@H](C(=O)N[C@@H](CCC(=O)O)C(=O)N[C@@H](CO)C(=O)O)[C@@H](C)O)C(C)C)[C@@H](C)CC)C(C)C)[C@@H](C)CC [CATHELICIDIN]																		40
N=C(N)NCCNC(=O)c1cccc(-c2cccc(NC(=O)[C@@H](N)Cc3c[nH]c4ccccc34)c2)c1	Non-Toxic		62.5 (≈ 30.2 µg/mL)	> 125		> 300	Dose-dependent effect	> 250							41		39	
NCCNC(=O)c1cccc(-c2cccc(NC(=O)[C@@H](N)Cc3c[nH]c4ccccc34)c2)c1			125 (≈ 55.2 µg/mL)	> 125				> 250										
N=C(N)NCCNC(=O)[C@H](CCCCN)NC(=O)c1cccc(-c2cccc(NC(=O)[C@H](Cc3c[nH]c4ccccc34)NC(=O)[C@@H](N)Cc3ccccc3)c2)c1	Non-Toxic		31.2 (≈ 23.7 µg/mL)	15.6 (≈ 11.8 µg/mL)		> 300	Dose-dependent effect									Active		
N=C(N)NCCNC(=O)c1cccc(-c2cccc(NC(=O)[C@H](Cc3c[nH]c4ccccc34)NC(=O)[C@@H](N)Cc3ccccc3)c2)c1	Non-Toxic		15.6 (≈ 9.84 µg/mL)	31.2 (≈ 19.7 µg/mL)		> 300	Dose-dependent effect	250 (≈ 158 µg/mL)	inactive	Dose-dependent effect	Dose-dependent effect	Active	Dose-dependent effect	Active				
N=C(N)NCCNC(=O)c1cccc(-c2cccc(N)c2)c1			62.5 (≈ 18.6 µg/mL)	> 125				> 250				inactive		inactive				
COC(=O)[C@H](CCCNC(=N)N)NC(=O)c1cccc(-c2cccc(NC(=O)[C@H](Cc3c[nH]c4ccccc34)NC(=O)[C@@H](N)Cc3ccccc3)c2)c1	Non-Toxic		31.2 (≈ 22.4 µg/mL)	125 (≈ 89.6 µg/mL)		> 300	Dose-dependent effect	250 (≈ 179 µg/mL)	inactive	Dose-dependent effect	inactive	Active	Dose-dependent effect	Active				
NCCCC[C@H](NC(=O)c1cccc(-c2cccc(NC(=O)[C@@H](N)Cc3c[nH]c4ccccc34)c2)c1)C(=O)NCCN			31.2 (≈ 17.8 µg/mL)	> 125				> 250										
